Compound activity as filed in PubChem.
An excerpt weighted towards active compounds, which were near 9.6% of everything screened.
bCat KO growth: primary screen for growth suppressors in beta-catenin knockout HCT116 cells (colon tumor, human); HCT116 beta-catenin knockout viability, CellTiter-Glo, 60 h; stronger effect = lower value; viability, % at 10 µM; 1.5% of 140,000 active;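 active = viability at or under a set limit, the compound median less 4 SD, cut at about 6% in these data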;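 also: 0% = Hyamine 1622 control at 20 µM and 100% = untreated cell control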
Lmaj promast: Leishmania major promastigote growth inhibition, primary screen | 9% of 200,000 active | Leishmania major promastigotes, resazurin fluorescence viability | inhibition, % at 10 µM; in the data active = inhibition above about 50%;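 also: promastigotes grown with compound for 44 hours at 28 °C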
PMI activator: activators of human PMI, primary screen, biochemical, fluorescence intensity, near-Km mannose 6-phosphate | Mannose-6-phosphate isomerase (Homo sapiens), P34949 | 0.005% of 190,000 active | activation factor at 20 µM | purified human PMI, coupled resazurin fluorescence, 20 min; stronger effect = higher value; 1 = vehicle control, 0 substrate-free wells;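 active = activation factor of 2 or more at 20 µM, relative to plate controls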
Target sequence (P34949 whole entry, looked up): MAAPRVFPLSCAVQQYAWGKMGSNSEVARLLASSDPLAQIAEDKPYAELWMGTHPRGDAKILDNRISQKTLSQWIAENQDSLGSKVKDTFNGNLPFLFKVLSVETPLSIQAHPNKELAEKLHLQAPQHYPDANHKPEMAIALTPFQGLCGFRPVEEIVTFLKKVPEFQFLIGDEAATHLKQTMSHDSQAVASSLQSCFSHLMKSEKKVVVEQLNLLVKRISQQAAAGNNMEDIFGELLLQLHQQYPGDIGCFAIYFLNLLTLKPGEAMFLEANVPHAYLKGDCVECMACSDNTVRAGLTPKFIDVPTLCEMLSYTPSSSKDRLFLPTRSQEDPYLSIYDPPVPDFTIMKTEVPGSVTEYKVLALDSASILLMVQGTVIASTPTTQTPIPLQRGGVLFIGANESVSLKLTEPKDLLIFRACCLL
HCT116 PTEN-null: growth suppression of PTEN-null HCT116, primary screen, cell-based, CellTiter-Glo; HCT116 PTEN-null viability, 60 h; stronger effect = lower value; viability, % at 10 µM; 1.2% of 140,000 active; AID 827, 2007;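 active = viability at or below a set limit, 4 SD under the median of all tested compounds, cut at about 3.7% in these data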;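 also: PTEN knockout HCT116 line with beta catenin targeted HCT116 as companion control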
PMI act satM6P: human PMI activators, high substrate, primary screen, biochemical, fluorescence intensity, near-saturating mannose 6-phosphate. Mannose-6-phosphate isomerase (Homo sapiens), P34949. coupled PMI enzyme assay, resazurin fluorescence, 20 min; stronger effect = higher value; 1 = untreated enzyme, 0 = substrate-free blank. activation factor at 20 µM. 0.34% of 190,000 active. AID 1216, 2008;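 active = activation factor of 2 or more at 20 µM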
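Material: human phosphomannose isomerase with PGI, G6PDH, diaphorase coupling enzymes / Reagent: Man-6-P substrate 1.0 mM / Dosing: single compound dose of 20 µM, 1% DMSO final / Incubation: enzyme reaction with compound 20 min at room temperature / Signal: resorufin fluorescence (Ex 544/Em 590 nm) from resazurin via diaphorase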
* marks the source's active call; other numbers are inactive results; / = no result given.

SMILES	bCat KO growth	Lmaj promast	PMI activator	HCT116 PTEN-null	PMI act satM6P
O=C(NC(=S)Nc1cc(C(F)(F)F)ccc1N1CCOCC1)c1sc2ccccc2c1Cl	92.8	6.7	0.9	81.8	1
CC(C)(C)NC(=O)c1oc2ccccc2c1COc1ccccc1	74.4	19.2	0.8	73.7	0.8
O=C(COC(=O)CC(c1ccccc1)c1ccccc1)Nc1c(F)cccc1F	86.0	50.1*	0.8	89.2	0.9
CNCC(O)COc1cccc(OC)c1 (stereo not given)	/	-3.0	1	/	0.9
CCC1CCCCN1c1nc(-c2ccncc2)nc2ccccc12 (stereo not given)	52.5	94.7*	0.9	60.6	0.9
Cc1cc(C(=O)CSc2nnc(N)s2)c(C)n1Cc1cccs1	92.4	-2.5	0.9	89.5	0.8
Cc1cccc(C(=O)Nc2nnc(SCC(=O)Nc3ccc4c(c3)oc3ccccc34)s2)c1	55.2	17.3	0.9	79.6	0.9
CCCCOc1cccc(C(=O)Nc2ccc(N3CCN(CC)CC3)cc2)c1	23.5	-3.0	0.9	33.4	0.9
O=C(Nc1ccc(Cc2ccncc2)cc1)c1cccc([N+](=O)[O-])c1	71.4	73.8*	0.8	69.1	0.8
COc1ccc(N2C(=O)CSC(c3ccccc3)C2=O)cc1 (stereo not given)	/	-1.8	1	/	1
COc1ccc(C(C)(C)C)cc1S(=O)(=O)N1CCC(C(N)=O)CC1	98.7	11.0	1	104.0	1
CC(C)C(=O)Nc1cccc(C(=O)Nc2nnc(C(C)C)s2)c1	87.8	53.0*	1.1	93.6	1.1
CCNC(=S)N=Nc1c(O)n(Cc2ccc(Cl)cc2)c2ccccc12	29.9	8.7	0.9	37.1	0.8
O=c1oc(Nc2cccc(Cl)c2)nc2ccccc12	/	8.2	1	/	1
CCc1nn(CC(=O)NCCCN(CC)Cc2ccccc2)c(=O)c2cc3sccc3n12	78.4	55.3*	1.1	94.3	1.1
c1ccc(-c2ccc(OCCCn3cncn3)cc2)cc1	125.5	96.2*	0.8	94.4	0.9
CCOc1cc(/C=N/O)ccc1OCc1ccc([N+](=O)[O-])cc1	82.8	57.6*	0.9	85.0	0.9
Cc1cc(NCCCn2ccnc2)n2nc(C)c(-c3ccccc3)c2n1	84.3	14.0	1	89.5	1
O=S(=O)(Nc1nc2ccccc2nc1Nc1ccc2c(c1)OCCO2)c1cccs1	107.2	53.2*	1	100.6	0.8
CC(c1ccccc1)N1CCn2c(nc3cc(NS(C)(=O)=O)ccc32)C1 (stereo not given)	/	7.5	0.9	/	0.9
O=C(COc1ccccc1)NCCc1cn2ccsc2n1	97.7	-3.7	0.8	88.8	0.9
COC(=O)CSc1nc(N)c2c3c(sc2n1)C(c1ccccc1)SC(c1ccccc1)C3 (stereo not given)	1.1*	85.2*	1.3	0.7*	1.6
OC(COc1ccc2ccccc2c1)CN1CCCC1 (stereo not given)	93.0	74.1*	1.1	97.5	1.1
COc1cc(NC(=O)CN2CCCCC2C)c(C)cc1[N+](=O)[O-] (stereo not given)	95.7	69.3*	1.1	92.8	1.1
CC(C)N1CCN(Cc2ccc3c(c2)Cc2ccccc2-3)CC1CCO (stereo not given)	/	85.4*	/	/	/
SMILES	bCat KO growth	Lmaj promast	PMI activator	HCT116 PTEN-null	PMI act satM6P
CCCC(C)NC(=O)c1ccc(C2SCC(=O)N2Cc2ccco2)cc1 (stereo not given)	92.8	0.0	0.9	100.0	0.9
O=C(Cn1[nH]c(=O)c2ccccc2c1=O)Nc1ccc(-c2nnc3n2CCCCC3)cc1	101.8	5.3	1	92.7	0.9
CC(=O)Nc1ccc(Nc2cc(C)nc3c(-c4ccc(Cl)cc4)cnn23)cc1	50.1	79.1*	0.9	27.2	1.1
O=C(CSc1nc2ccccc2[nH]1)Nc1ccc2c(c1)CCC2	95.1	76.3*	1	84.6	1.1
Cc1cc(C)cc(N(CC(=O)NCc2ccc3c(c2)OCO3)C(=O)CCC(=O)Nc2ccccn2)c1	79.2	9.2	0.9	80.2	1
Cc1ccc(C(=O)Nc2c(C)cc(-c3ccccc3)oc2=O)cc1	/	-0.5	1	/	0.9
CC(NC(=O)Cc1ccccc1[N+](=O)[O-])c1ccccc1 (stereo not given)	91.4	-3.5	0.8	91.4	0.9
